Results taken from paper PMC5699463 (Journal of the American Chemical Society, 2017).
Values after ≈ are worked out from the molar mass of the structure shown.

Key:
TarGH = TarGH (Staphylococcus aureus, UniProt Q2G2X5); experiment: ATPase activity of reconstituted TarGH in proteoliposomes; assay type: biochemical; conditions: 1.0 µM compound; compared with TarH E169Q mutant
[1] = test system: wildtype S. aureus (Newman); experiment: Growth inhibition; assay type: cell-based, Staphylococcus aureus
[2] = test system: B. subtilis strain KS002 (TagGH replaced with S. aureus TarGH); experiment: Disk diffusion assay against B. subtilis strain KS002 expressing S. aureus TarGH; assay type: cell-based, Bacillus subtilis; conditions: strain expressing the S. aureus transporter
[3] = test system: S. aureus ΔtarO knockout strain; experiment: Counterscreen: growth inhibition of WTA null; assay type: cell-based, Staphylococcus aureus
Summary of the method: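 Library compounds were screened in duplicate at ~15 µM final against wildtype S. aureus Newman. In parallel they were counterscreened against the WTA-null ΔtarO strain to find growth inhibition that is suppressed when WTA is absent. Growth was read as OD600 and averaged over the duplicates.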

B. subtilis = experiment: Growth inhibition of B. subtilis; assay type: cell-based, Bacillus subtilis
wildtype B. subtilis = experiment: Disk diffusion assay against wildtype B. subtilis; assay type: cell-based, Bacillus subtilis
[4] = test system: Lipid II pool levels in S. aureus; experiment: Assay to detect Lipid II abundance after antibiotic treatment; assay type: cell-based, Staphylococcus aureus; conditions: S. aureus cultures treated for ten minutes
Summary of the method: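 S. aureus cultures were exposed for 10 min to test compound or to peptidoglycan-synthesis inhibitor controls that either deplete or accumulate Lipid II. Lipid II was then extracted and labelled with biotin-d-Lys to measure its pool level.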

Row | Compound | ATPase activity of the WT transporter in the presence of compound (TarGH) | minimum inhibitory concentration (MIC) [1] [µg/mL] | MIC relative to that of targocil ([1]; compared with targocil) | zone of inhibition [2] | activity against the ΔtarO strain [3] | growth inhibition of B. subtilis (B. subtilis) | zone of inhibition (wildtype B. subtilis) | effect on Lipid II pool levels [4]
1 | Cc1c(CC(=O)N2CCC[C@H]2C(=O)O)c(=O)oc2c(C)c3occ(-c4ccc(Cl)cc4)c3cc12 [Compound 2] | comparable to that of a TarGH mutant containing a mutation that impairs ATP hydrolysis | 0.125 (≈ 0.26 µM) | eight-fold lower | dose-dependent inhibition zone | no activity | did not inhibit growth | did not show a zone of inhibition | depleted Lipid II
2 | CCN(CC)c1nc2c(S(=O)(=O)c3ccc(Cl)cc3)nnn2c2cc(OC)c(OC)cc12 [targocil] |  |  |  |  |  |  |  | depleted Lipid II
3 | bacitracin |  |  |  |  |  |  |  | depleted Lipid II
